# PfHsp90 yeast 2 = growth inhibition of yeast expressing Plasmodium Hsp90; S. cerevisiae expressing PfHsp90, BacTiter-Glo ATP, 48 h; yeast lacking PDR1 and PDR3 efflux regulators; inhibition, % at 9.4 µM; 0.32% of 310,000 active;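 active = every replicate shows inhibition above about 80%, whatever the replicate mean, limit read from the data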;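 note: 0% = DMSO neutral controls and 100% = 20 µM radicicol positive controls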
# CSC inhib = blocks cancer stem cells. cancer stem cell-like cells viability, luminescence. inhibition, % at 7.5 µM. 1.1% of 300,000 active. AID 2717; in the data active = inhibition above about 75%; tested in HMLE shEcad cells
# SKKanGAS inh = inhibitors of SKKanGAS S. pyogenes growth in kanamycin (SK-promoter or general growth effect); BacTiter-Glo, 6 h; inhibition, % at 7.5 µM; 1.3% of 300,000 active;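 active = mean replicate score, as percent of positive control median, at least 50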;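 note: strain carries kanamycin resistance gene driven by streptokinase promoter and grows in 40 µg/ml kanamycin; loss of luminescence reflects streptokinase promoter inhibition or plain growth inhibition; 0% = median of DMSO wells and 100% = positive control at its reference dose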
# HIF activator = HIF pathway transcriptional activation; activation, % at 7.5 µM (by protocol); U2OS HRE-luciferase reporter, luminescence; normalized: DMSO 0%, desferrioxamine 100%; AID 1910; 0.32% of 300,000 active;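 active = mean activation of at least 10% of the iron chelator positive control signal, with at least half of replicates also reaching 10%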
# T cruzi inh = blocks replication of Trypanosoma cruzi; T. cruzi beta-gal in NIH3T3, luminescence, 90 h; inhibition, % (no concentration beside the values); 1.4% of 300,000 active;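 active = mean inhibition across valid replicates above about 55%, limit read from the data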;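 note: signal also drops with host cell toxicity which is not excluded here; 0% = plate median of DMSO wells and 100% = zero luminescence signal; higher percent means less beta-gal luminescence so fewer parasites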
#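 System: Mouse NIH/3T3 fibroblasts infected with β-gal-expressing T. cruzi Tulahuen C4 | Quantity: NIH/3T3 cells, 5,000 per well | Reagent: 5000 reporter trypomastigotes per well | Dosing: Compound pinned at 50 nL/well, DMSO | Schedule: 3 h host attachment, then at least 90 h co-culture | Detection: GalScreen luminescence, 60 min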
# Beta cell apopt = beta cell apoptosis inhibition; INS-1E cytokine-induced death, ATP luminescence, 48 h; percent of positive-control rescue, neutral wells zero; protection from apoptosis, % (test concentration not listed); 0.8% of 300,000 active;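 active = Every replicate reaches about 75%, or at least half do and their mean reaches it too, limit read from the data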;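 note: 0% = cytokine-treated negative control wells and 100% = positive control rescue; higher means more ATP so stronger rescue from cytokine killing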
# * marks the source's active call; other numbers are inactive results; . = no result given. Only some compounds are listed: those with a hit (about 3.6% of all), similar ones and a draw of the others.
SMILES,PfHsp90 yeast 2,CSC inhib,SKKanGAS inh,HIF activator,T cruzi inh,Beta cell apopt
CC(C)C(=O)Nc1ccc(N2CCOCC2)c(S(=O)(=O)Nc2ccccc2Cl)c1,-12,-16,.,.,.,-10
COc1cccc(OC)c1C(=O)Nc1ccc(C(=O)NCc2ccccc2)cc1,-20,-5,40,0,-5,.
CCC(C)Nc1nc(N)c([N+](=O)[O-])c(Nc2cc(OC)ccc2OC)n1 (centres undefined),-135,63,69*,-1,28,1
N#Cc1ccc(OCC(=O)N(C2CCCCC2)C2CCS(=O)(=O)C2)cc1 (centres undefined),.,.,.,.,.,-3
Cc1nn(C(C)C(=O)NC2C(=O)N3C(C(=O)O)=C(CSc4nnnn4C)CSC23)cc1Cl (centres undefined),-5,-4,100*,-1,-10,-2
O=C(CCN1CCN(Cc2ccccc2)CC1)Nc1cccc(Cl)c1,23,-3,2,0,55*,-3
Cc1cccc(Nc2nc(-c3ccc(O)cc3O)cs2)n1,-73,97*,-2,3,-15,-1
O=C(CSc1ncn[nH]1)NNC(=O)c1ccccc1,-21,.,1,0,-8,-16
Cc1cccc(N2C(=O)CC(SC(=Nc3ccccc3)Nc3ccccc3)C2=O)c1 (centres undefined),4,-8,2,0,21,-3
Cc1cc(C)c2c(N)c3ccccc3nc2n1,-18,8,-5,20*,40,49
O=C(N/N=C/c1cc([N+](=O)[O-])cc(Br)c1O)C12CC3CCC(CC(C3)C1)C2,-18,45,51*,0,-18,-2
CCc1nnc(NC(=O)c2cccc(C(=O)Nc3nnc(CC)s3)n2)s1,65,40,99*,0,32,76*
CCc1cc(CNC(=O)c2ccc3nc(Cc4ccc(OC)c(OC)c4)oc3c2)on1,-7,-9,-6,0,-8,107*
CCn1cc(C(=O)NCc2ccc3c(c2)OCO3)c(=O)c2cc(F)c(N3CCN(C)CC3)cc21,16,17,-3,0,60*,4
O=C(CC12CC3CC(CC(C3)C1)C2)NC(=S)NCc1ccco1,-38,45,35,-2,56*,12
CC(C)(C)OC(=O)NCc1ccc(NC(=O)c2nc[nH]c2C(=O)NCCNC(=O)c2[nH]cnc2C(=O)Nc2ccc(CNC(=O)OC(C)(C)C)cc2)cc1,-10,.,.,.,.,81*
Cc1cc(C)c(C(=O)c2cccs2)c(C)c1,-27,.,.,.,.,.
Cc1ccc(C(=O)NCC(=O)NCC(c2cccs2)N(C)C)cc1C (centres undefined),-9,-22,.,.,.,-12
CC(=O)COc1cccc2ccc(/C=C/c3ccc(Br)s3)nc12,5,40,15,-2,4,-1
CSc1ncc2c(n1)-c1cc(C)ccc1SC2,1,.,5,0,75*,29
CC(C)C[C@@H](C(=O)NC1CCN(Cc2ccccc2)CC1)N1C(=O)N2CCc3c([nH]c4ccccc34)[C@@]2(C)C1=O,-35,12,7,-1,65*,7
CCn1c(C)nc2cc(C(=O)NNC(=O)c3ccc(C)cc3)ccc21,-17,.,.,.,.,1
CC1CC/C(=C\c2ccc3c(c2)OCO3)C(=O)/C1=C/c1ccc2c(c1)OCO2 (centres undefined),5,81*,0,0,29,5
COc1cc(-c2ccc3c(=O)c4ccccc4n(C)c3c2)cc(OC)c1OC,1,93*,44,2,11,12
Cc1cc(Br)ccc1OCCCCN1CCCCC1,7,39,-9,0,64*,8
SMILES,PfHsp90 yeast 2,CSC inhib,SKKanGAS inh,HIF activator,T cruzi inh,Beta cell apopt
COc1ccc2[nH]c3c(c2c1)CCN1C(=O)N([C@@H](C)C(=O)NC2CCN(Cc4ccccc4)CC2)C(=O)[C@]31C,-4,-2,6,0,64*,.
COc1ccc(SN=C2C(C)=CC(=O)C=C2C)cc1,91*,-15,-1,-1,-11,-13
COc1ccc(N2C(=O)N3[C@@H]4c5ccccc5OC[C@@H]4[C@@H](c4ccccc4)[C@@]3(C)C2=O)cc1,2,-22,.,.,.,-3
COc1ccc2c(c1)sc(=NC(=O)CS(=O)(=O)c1ccc(F)cc1)n2C,.,-11,-8,0,63*,.
C=CCNC(=S)N/N=C/c1ccc(OCc2ccccc2Cl)cc1,1,.,-3,1,65*,6
Cc1cc(C(=O)OC(C(=O)Nc2cccc(C(F)(F)F)c2)c2ccccc2)c(C)o1 (centres undefined),1,-21,71*,0,41,4
CC(C)(C)S(=O)(=O)N1C[C@@H]2CC/C=C\C/C(c3ccccc3)=C\2[C@H]1CCO,-11,.,.,.,.,.
COc1cc(/C=C2\SC(N)=NC2=O)ccc1OCC(=O)Nc1ccccc1C,-15,7,.,.,.,-2
CCN1CCCC1CNC(=O)C(=O)Nc1ccccc1OC (centres undefined),5,-8,-3,0,-2,-1
O=C(c1cc2sccc2n1Cc1ccc(F)cc1)N1CCN(c2nc3ccccc3s2)CC1,4,25,23,-1,41,100*
COCC(C)(C)COS(N)(=O)=O,8,-8,-7,0,-8,2
COc1cc(NC(=O)c2cnc(N)o2)cc(C(=O)Nc2cccc(C(F)(F)F)c2)c1,-4,-4,2,1,-5,2
O=C(Nc1cccc(NC(=O)c2cc([N+](=O)[O-])ccc2Cl)n1)c1cc([N+](=O)[O-])ccc1Cl,0,67,1,0,15,104*
COc1ccc(/C=C/c2ccc3cccc(O)c3n2)c(OC)c1OC,-61,73,105*,8,35,31
CCCCc1ccc(-c2nc(N)n[nH]2)cc1,-52,-1,5,4,22,-10
Cc1ccc(C(=O)N2CCOCC2)cc1S(=O)(=O)N1CCCCC1,15,4,6,0,7,-7
CCn1c2ccccc2c2cc(NS(=O)(=O)c3ccc(C)cc3)ccc21,-7,84*,19,1,25,-1
CC(C)CCNC(=O)c1cn(C)c2ccc(S(=O)(=O)N3CCCC3)cc2c1=O,22,-9,6,3,7,3
COc1cc(/C=C(\C#N)c2nc3ccc(C)cc3[nH]2)c([N+](=O)[O-])cc1OC,2,-3,10,1,20,10
CCOc1ccc(/C(O)=C2/C(=O)C(=O)N(c3ncccn3)C2c2ccccc2)cc1 (centres undefined),-22,1,0,1,-4,-2
Cc1cc2c(NC(=O)Nc3ccc(C(F)(F)F)cc3)cccc2nn1,7,-9,13,0,69*,13
CCC1C(=NO)C(CC)C(c2ccccc2)NC1c1ccccc1 (centres undefined),-13,64,58*,-1,48,25
Nc1cc2cccnc2cc1Cl,-25,.,.,.,.,.
Cc1ccc(S(=O)(=O)NCC(=O)OCC(=O)N2CC(C)OC(C)C2)cc1 (centres undefined),1,-17,.,.,.,-2
